In PubChem BioAssay AID463076 (The Scripps Research Institute Molecular Screening Center, 2010):
Activity calls are given as the source filed them.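 How the source made its calls: active means compounds blocking FLT3 kinase activity with IC50 at or below 1000 nM; inactive means IC50 above 1000 nM.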

The compounds below were run against Receptor-type tyrosine-protein kinase FLT3 (Homo sapiens) (UniProt P36888) (assay: inhibitors of human FLT3 tyrosine kinase – biochemical, radioactive 33P-ATP, powder samples, selectivity assay for CK1d inhibitor project, late-stage follow-up (AID 463076)). Settings: purified FLT3, 33P-ATP Abltide filter-binding assay.
Method in brief: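 Test system: cell-free kinase reaction / Also added: 33P-labelled ATP plus peptide substrate / Dosing: 10-point threefold dilution series from 50 µM nominal top / Times: reaction 120 min, room temperature / Technique: filter binding of 33P radioactivity incorporated into peptide / Read-out: IC50 from radioactivity signal ratio versus compound concentration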

Chain of Receptor-type tyrosine-protein kinase FLT3 (Homo sapiens) (P36888 whole entry, looked up): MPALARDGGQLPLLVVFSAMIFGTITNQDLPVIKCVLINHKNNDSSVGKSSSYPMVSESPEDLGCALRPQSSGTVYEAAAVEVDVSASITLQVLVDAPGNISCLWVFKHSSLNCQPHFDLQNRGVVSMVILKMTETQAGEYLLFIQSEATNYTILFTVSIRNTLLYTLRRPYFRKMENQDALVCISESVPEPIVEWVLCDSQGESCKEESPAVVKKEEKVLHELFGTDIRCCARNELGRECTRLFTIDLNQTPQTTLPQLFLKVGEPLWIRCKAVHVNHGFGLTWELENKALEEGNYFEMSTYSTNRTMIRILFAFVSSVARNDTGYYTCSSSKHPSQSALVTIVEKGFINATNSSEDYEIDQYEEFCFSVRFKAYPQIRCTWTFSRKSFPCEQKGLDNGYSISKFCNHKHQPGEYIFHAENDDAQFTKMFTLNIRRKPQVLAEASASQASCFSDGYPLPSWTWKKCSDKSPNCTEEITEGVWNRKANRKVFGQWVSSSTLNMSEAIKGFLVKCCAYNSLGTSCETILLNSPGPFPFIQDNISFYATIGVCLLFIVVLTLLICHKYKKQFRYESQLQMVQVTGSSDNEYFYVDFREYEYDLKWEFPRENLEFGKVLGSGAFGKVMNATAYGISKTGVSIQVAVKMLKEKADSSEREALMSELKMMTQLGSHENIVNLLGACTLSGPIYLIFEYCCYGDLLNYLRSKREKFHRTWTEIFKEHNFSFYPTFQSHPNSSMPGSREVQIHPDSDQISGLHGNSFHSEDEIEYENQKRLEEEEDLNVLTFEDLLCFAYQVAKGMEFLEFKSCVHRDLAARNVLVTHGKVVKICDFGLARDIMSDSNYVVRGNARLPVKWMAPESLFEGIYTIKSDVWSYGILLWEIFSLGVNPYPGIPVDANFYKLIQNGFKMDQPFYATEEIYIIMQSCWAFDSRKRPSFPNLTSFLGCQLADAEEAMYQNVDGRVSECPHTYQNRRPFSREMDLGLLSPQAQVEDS

Row | SMILES | IC50
1 | c1ccc2cc3[nH]c(CNc4nc(N5CCOCC5)nc5c4ncn5-c4ccsc4)nc3cc2c1 | 975 nM
2 | CC(C)n1cnc2c(NCc3nc4c([N+](=O)[O-])cccc4[nH]3)nc(N3CCOCC3)nc21 | inactive
3 | CCOC(=O)c1cccc2[nH]c(CNc3nc(N4CCOCC4)nc4c3ncn4-c3ccsc3)nc12 | 548 nM
4 | FC(F)(F)c1cccc2[nH]c(CNc3nc(N4CCOCC4)nc4c3ncn4-c3ccsc3)nc12 | 262 nM
5 | O=[N+]([O-])c1cccc2[nH]c(CNc3nc(N4CCOCC4)nc4c3ncn4-c3ccsc3)nc12 | 305 nM
6 | Cc1ccnc(NC(=O)CCCOc2cc(=O)n(C)c3ccccc23)c1 | inactive

The next lines start with the values.

Row | IC50 | SMILES
7 | 301 nM | Clc1ccc2nc(CNc3nc(N4CCOCC4)nc4c3ncn4-c3ccsc3)[nH]c2c1
8 | 62 nM | N#Cc1ccc2nc(CNc3nc(N4CCOCC4)nc4c3ncn4-c3ccsc3)[nH]c2c1
9 | 240 nM | O=[N+]([O-])c1ccc2nc(CNc3nc(N4CCOCC4)nc4c3ncn4-c3ccsc3)[nH]c2c1
10 | 14 nM | COc1ccc2nc(CNc3nc(N4CCOCC4)nc4c3ncn4-c3ccsc3)[nH]c2c1
11 | 100 nM | c1ccc2[nH]c(CNc3nc(N4CCOCC4)nc4c3ncn4-c3ccsc3)nc2c1
12 | 509 nM | FC(F)(F)c1ccc2nc(CNc3nc(N4CCOCC4)nc4c3ncn4-c3ccsc3)[nH]c2c1
13 | 79 nM | Fc1ccc2nc(CNc3nc(N4CCOCC4)nc4c3ncn4-c3ccsc3)[nH]c2c1
